# HNF4A DNA FP: change in binding of human HNF4A to DNA, primary screen, biochemical, fluorescence polarization, FITC-DNA; activity change, % at 10 µM; 1 h; AID 1224865, 2016; 360,000 tested, 0.3% active; Hepatocyte nuclear factor 4-alpha (Homo sapiens), P41235; in the data active = activity change above about 30%, passing the limit was not always enough
# Target sequence (P41235 whole entry, looked up): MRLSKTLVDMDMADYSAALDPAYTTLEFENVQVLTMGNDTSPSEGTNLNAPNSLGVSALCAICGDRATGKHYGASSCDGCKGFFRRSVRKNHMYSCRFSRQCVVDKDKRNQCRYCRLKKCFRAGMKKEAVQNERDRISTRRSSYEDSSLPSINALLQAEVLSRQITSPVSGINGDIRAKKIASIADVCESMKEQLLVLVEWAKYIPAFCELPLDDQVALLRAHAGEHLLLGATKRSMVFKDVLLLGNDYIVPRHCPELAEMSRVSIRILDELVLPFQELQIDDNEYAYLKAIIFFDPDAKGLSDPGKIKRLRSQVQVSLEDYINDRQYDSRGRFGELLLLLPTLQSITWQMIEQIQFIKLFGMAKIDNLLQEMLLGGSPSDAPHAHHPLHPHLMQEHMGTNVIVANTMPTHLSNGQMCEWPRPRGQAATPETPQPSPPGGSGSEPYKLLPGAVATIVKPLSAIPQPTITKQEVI
# CSN inh: inhibitors of CSN-mediated cullin deneddylation, primary screen, biochemical, fluorescence polarization, uHTS; COP9 signalosome complex subunit 5 (Homo sapiens), Q92905; Purified CSN, SCF-Nedd8-OG deneddylation; inhibition, % at 12.5 µM; 360,000 tested, 0.38% active; AID 651999, 2013;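 active = pattern-corrected inhibition above about 35%, with an unprinted fluorescence ratio check between 0.5 and 1.5, limit read from the data, passing the limit was not always enough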;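 also: 0% = enzyme with substrate and 100% = substrate without enzyme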
#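 Assay system: HEK293T-derived human Csn5 enzyme; quantity: 0.24 nM enzyme; medium: Tris/NaCl/DTT buffer, pH 7.5; also added: substrate SCFSkp2-Nedd8OG, 10 nM; doses: 12.5 µM compound; schedule: 90 min reaction at room temperature; signal: FP; read-out: % inhibition of substrate cleavage by Csn5; benchmarks: substrate-only high control, full reaction low control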
# Myeloid diff MLP: induction of myeloid progenitor differentiation, primary screen, cell-based, flow cytometry, MLPCN library; ER-HoxA9 myeloid progenitors, lysozyme-GFP differentiation; calls only at 10 µM; 360,000 tested, 1% active; AID 624256, 2012;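 active = normalized GFP-positive differentiation at or above the plate's own cutoff, the solvent-only control mean plus 3 SD; inconclusive = no clear call, values can overlap the other calls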;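 also: cells exposed to compound for four days before flow analysis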
# Exocytosis inh: LAMP-1 surface exposure blockers, TALL-104 cells – cell-based, flow cytometry, MLPCN library, primary screen; inhibition, % at 10 µM; 360,000 tested, 0.66% active; TALL-104 LAMP-1 surface exposure; cells stimulated with thapsigargin and PMA;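 active = inhibition above about 55%, limit read from the data; inconclusive = no clear call, values can overlap the other calls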
# Active calls of the source: *; i = inactive; ? = inconclusive; . = no result shown; + = active, no number. Compounds with a hit are over-represented: about 2.2% of the library has one in this group of screens.
SMILES,HNF4A DNA FP,CSN inh,Myeloid diff MLP,Exocytosis inh
COC(=O)[C@]12CCCCC=C1N(Cc1ccccc1)C(=O)[C@H](CC(=O)N1CCCCC1)C2,3,0,i,-2
COCCNc1nc(NCC2CCCCC2)c2sc(-c3ccccc3)cc2n1,3,1,i,53
Cc1ccc(C)c(S(=O)(=O)NCc2ccc(C(=O)N3CCC(Cc4ccccc4)CC3)cc2)c1,1,4,+,28
Cc1ccc(S(=O)(=O)Nc2nc3ccccc3s2)cc1,4,-4,i,-2
Cc1csc(SCC(=O)N(C)C2CCS(=O)(=O)C2)n1 (centres undefined),-2,0,i,-4
Cc1ccc(NC(=O)CSc2nc3c(c(=O)[nH]2)CCC3)c(C)c1,-1,1,i,3
O=C1C(=O)c2c(C(=O)c3ccccc3)coc2-c2ccccc21,6,-5,?,92*
C/C(=N\OCC(=O)NCC(F)(F)F)c1cc2ccccc2o1,1,0,i,2
CCCC(=O)Nc1ccc(NC(=O)c2cccc(OC)c2)nc1,0,-1,i,0
CCCOc1ccc(-c2c(=O)n(O)c3ccccc3[n+]2[O-])cc1,2,-1,i,-3
CCOC(=O)/C(=C/c1ccc(OC(=O)c2ccncc2)cc1)C(C)=O,-2,36*,i,-2
CCc1ccccc1OCC(=O)NCC1COc2ccccc2O1 (centres undefined),-5,-1,i,9
Cc1oc(=O)c(NC(=O)c2ccccc2)cc1C(=O)c1ccccc1,-1,6,i,75*
O=c1c(O[C@H]2O[C@@H](CO)[C@H](O)[C@@H](O)[C@@H]2O)c(-c2ccc(O)cc2)oc2cc(O)cc(O)c12,-1,5,i,68*
O=C1/C(=C\c2cccc([N+](=O)[O-])c2O)SC(=S)N1Cc1ccccc1,-2,1,i,0
Cc1sc2ncn(CC(=O)NCCCC(=O)N3CCCCC3)c(=O)c2c1C,1,7,i,-4
CC1CCCN(S(=O)(=O)c2ccc(C(=O)Nc3nnc(-c4ccccc4Cl)o3)cc2)C1 (centres undefined),-1,-4,+,2
CCOC(=O)C(=C1Nc2ccccc2N1)n1c(-c2ccco2)nc2ccccc21,-5,5,i,98*
Cc1nc(S/C(=C/c2ccc(-c3ccc(Cl)cc3)o2)C(=O)O)n[nH]1,3,7,i,69*
CCCCNC(=O)CO/N=C(\C)c1cc2ccccc2o1,-1,-1,+,-1
Cc1ccc(NC(=O)CSc2nc(=O)n(CCCN3CCOCC3)c3c2CCCC3)c(C)c1,1,-5,i,3
Cc1noc(C)c1COc1ccc(C(=O)NCc2cccs2)cc1,-2,1,i,14
CCCCCCNC(=O)c1cn(CC)c2cc(N3CCN(C)CC3)c(F)cc2c1=O,8,1,i,48
Brc1ccc2ncnc(NCc3ccco3)c2c1,3,3,i,-2
COc1ccc(S(=O)(=O)N2CCCCCC2)cc1NC(=O)CN(C)Cc1ccc2c(c1)OCO2,1,0,+,-3
SMILES,HNF4A DNA FP,CSN inh,Myeloid diff MLP,Exocytosis inh
CC(C)(C)c1ccc(CC(=O)N2CCC2(C)C(=O)N2CCCCC2)cc1 (centres undefined),-1,0,i,-2
O=C(c1cccc(N2CCCC2=O)c1)N1CCN(c2cccc(Cl)c2)CC1,5,1,?,-5
Cc1cc(=O)oc2c(C)c(OCC(=O)N3CCC(C(=O)O)CC3)ccc12,5,3,i,-6
Cc1[nH]c2ccccc2c1/C=C/C(=O)c1ccncc1,13,9,+,9
CC(=O)c1cc(NC(=O)c2ccc(C)cc2)c(=O)oc1/C=C/N(C)C,96*,61*,.,-6
O=c1n(S(=O)(=O)c2cccc3cccnc23)c2ccccc2n1S(=O)(=O)c1cccc2cccnc12,1,4,i,68*
COC(=O)C(CC(C)C)NC(=O)C(N)Cc1ccccc1 (centres undefined),0,1,i,0
N#C/C(=C/c1ccc(N2CCCCCC2)o1)c1ccc(F)cc1,84,5,i,23
CCCc1nn2c(N)c(/C=C3\C=Nc4ccccc43)c(=O)nc2s1,-3,3,i,-3
Cc1ccccc1-c1nc2ccccc2c(=O)n1/N=C/c1ccc([N+](=O)[O-])cc1,3,-1,i,-2
Cc1noc(C)c1CSc1ccccc1C(=O)N(C)CC(=O)Nc1cccc(F)c1,2,-1,i,-6
Cc1ccc(C)c(N2CCN(CCCNC(=O)CCn3c(=O)c4cccn4c4cccnc43)CC2)c1,-2,3,i,3
O=C(Cc1csc(Nc2nc(=S)[nH]c3ccccc23)n1)NCCCN1CCN(c2ccccc2F)CC1,5,4,i,84*
O=C(O)CN(CC(=O)O)CC(=O)O,3,-1,+,-1
CCCCCCNc1ccc(C(=O)OCC)cc1,-4,124*,i,-1
COc1cc(OC)c(OC)cc1/C=C1\CC(C)C/C(=C\c2cc(OC)c(OC)cc2OC)C1=O (centres undefined),58*,31,i,36
C[C@H]1CN([C@@H](C)CO)C(=O)c2cccc(NC(=O)c3nc4ccccc4s3)c2O[C@H]1CN(C)C(=O)Nc1ccc(F)cc1,0,-2,i,-4
CC(=O)C1=C(C)NC(SCC(=O)c2ccc(Cl)c(Cl)c2)=C(C#N)C1c1ccco1 (centres undefined),16,11,+,6
O=C(NC1CCCCC1)c1ccc([N+](=O)[O-])o1,-1,0,+,-1
Cc1ccnc(N2C(=O)c3cccc4c([N+](=O)[O-])ccc(c34)C2=O)c1,-38,-25,?,77*
Cc1ccc(NC(=O)COC(=O)c2c[nH]c3ccccc23)cc1C,-5,-1,i,4
Cc1ccc2c(c1)c(C)c(C)n2CC(O)Cn1nnc2ccccc21 (centres undefined),11,18,+,-3
Cc1ncc(CN2CCN(Cc3ccccc3)C(CCO)C2)s1 (centres undefined),0,9,+,-4
COc1ccc(-c2noc(CCC(=O)Nc3cccnc3)n2)cc1,-1,2,+,-4
CN1CCc2nc(SCC(=O)Nc3ccc(OC(F)(F)F)cc3)c(C#N)c(-c3cccs3)c2C1,7,12,+,-2
Cc1cc(S(=O)(=O)N2CCCc3ccccc32)ccc1-n1cnnn1,0,0,i,-4
NC(=O)CC(NC(=O)Cc1ccc(Br)cc1)c1ccc(NC2CCN(Cc3ccccc3)CC2)c([N+](=O)[O-])c1 (centres undefined),-4,53*,i,-6
Cc1ccc(C#CC[N+](C)(C)CC#Cc2ccccc2)cc1,-1,-2,i,0
O=C(NNC(=S)NC(=O)c1cccc([N+](=O)[O-])c1)c1ccc(Br)cc1,-5,6,.,-1
